Experimental data of several laboratories.
Protocols differ between the studies behind these lines.
Read-out: cell growth or viability

Compound	cell line	method	tested at	time	endpoint	value
COc1cc(-c2ccc(-c3ccc(C(=N)N)nc3)s2)cc(OC)c1OC	IGROV-1	SRB			GI50	2.63 µM
Cc1cc(=O)oc2ccc(-c3cc(-c4ccc(Cl)cc4)nc(N)n3)c(O)c12	KB	MTT	32 µg/mL	72 h	inhibition	54%
CC(C)C[C@H](NC(=O)[C@H](Cc1ccccc1)NC(=O)c1cnccn1)B(O)O	SNU1	ATP luminescence			IC50	0.014 µM
Oc1ccc(Nc2nc(-c3ccc(Cl)cc3)cs2)cc1	UACC-903	MTS		48 h	IC50	59.1 µM
C=CC(=O)N1CCN(c2cc(-c3noc([C@@]4(C)CCCc5sc(N)c(C#N)c54)n3)nc(N3CCN(C)C[C@@H]3C)c2)CC1	LS-513			5 days	EC50	4.7 µM
COC(=O)COc1cccc(NC(=O)C2(c3cccc(Br)c3)CC2)c1	U-937	ATP luminescence		72 h	GI50	3.5 µM
Cc1cc(=O)oc2ccc(-c3cc(-c4cccc(Cl)c4)nc(N)n3)c(O)c12	KB	MTT	32 µg/mL	72 h	inhibition	16%
COC(=O)COc1ccc(NC(=O)C2(c3ccccc3)CC2)cc1Br	U-937	ATP luminescence		72 h	GI50	6.1 µM
Cc1cc(=O)oc2ccc(-c3cc(-c4ccc(Br)cc4)nc(N)n3)c(O)c12	KB	MTT	2 µg/mL	72 h	inhibition	0%
COC(=O)COc1ccc(NC(=O)C2(c3cccc(Br)c3)CC2)c(C)c1	U-937	ATP luminescence		72 h	GI50	3.2 µM
Cc1cc(=O)oc2ccc(-c3cc(-c4cccs4)nc(N)n3)c(O)c12	KB	MTT	128 µg/mL	72 h	inhibition	17%
COC(=O)COc1ccc(NC(=O)C2(c3ccc(F)cc3)CC2)cc1	U-937	ATP luminescence		72 h	GI50	5.9 µM
C=CC(=O)N1CCC[C@@H](n2nc(-c3ccc(Oc4ccccc4)cc3)c3c(N)ncnc32)C1	MINO	ATP luminescence		72 h	GI50	6.31 µM
